Screening data (PubChem BioAssay)
M1 ag: activates the M1 muscarinic receptor | CHO-M1 cells, Fluo-4 calcium fluorescence, agonist mode; hits give high values | B-score at 10 µM | 64,000 compounds, 3% hits | AID 626;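 active = fluorescence rise, raw or as B-score row- and column-corrected plate score, outside the 99.7% band of its plate's samples, either direction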
HePTP inh: human HePTP phosphatase inhibition; P35236; recombinant HePTP phosphatase activity, OD absorbance; inhibition, % at 20 µM; 110,000 compounds, 0.64% hits; AID 521; in the data active = inhibition above about 50%;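 note: plate controls were vehicle for no effect and reference inhibitor for full effect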
RORa activator: activators of human nuclear receptor RORA; P35398; CHO-K1 Gal4-RORA LBD luciferase reporter, luminescence; percent increase over mock-subtracted basal signal; activation, % at 10 µM; 65,000 compounds, 1.5% hits;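 active = activation above the mean of all tested compounds plus 3 SD, cut at about 49% in these data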;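 note: 0% = DMSO-treated RORA cells and 100% = added signal equal to DMSO minus mock-transfected cells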
SF1 activator: activates the human nuclear receptor SF-1. Q13285. CHO-K1 Gal4-SF-1 LBD luciferase reporter; % increase over DMSO SF-1-specific signal. activation, % at 10 µM. 65,000 compounds, 1.9% hits;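 active = activation above the mean activation of all tested compounds plus 3 SD, cut at about 50% in these data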
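System: CHO-K1 cells with Gal4–hSF-1 LBD chimera plus Gal4-driven luciferase; quantity: 4,000 CHO-K1 cells per well; compound: one dose, 10 µM compound, 1% DMSO; times: 20 h compound treatment, 37 °C; measured by: SteadyLite luciferase luminescence; read-out: percent activation versus DMSO; benchmarks: DMSO and mock-transfected background; replicates: one test per compound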
M1 antag: antagonists of rat M1 muscarinic receptor. P08482. B-score at 10 µM. CHO-M1 cells, Fluo-4 calcium, ACh EC80 antagonist mode; hits give low values. 64,000 compounds, 3.4% hits;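 active = calcium fluorescence response, raw or row-and-column corrected B-score, differing from the plate sample mean either way at a set confidence level, mostly lower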
Target sequence (P08482 whole entry, looked up): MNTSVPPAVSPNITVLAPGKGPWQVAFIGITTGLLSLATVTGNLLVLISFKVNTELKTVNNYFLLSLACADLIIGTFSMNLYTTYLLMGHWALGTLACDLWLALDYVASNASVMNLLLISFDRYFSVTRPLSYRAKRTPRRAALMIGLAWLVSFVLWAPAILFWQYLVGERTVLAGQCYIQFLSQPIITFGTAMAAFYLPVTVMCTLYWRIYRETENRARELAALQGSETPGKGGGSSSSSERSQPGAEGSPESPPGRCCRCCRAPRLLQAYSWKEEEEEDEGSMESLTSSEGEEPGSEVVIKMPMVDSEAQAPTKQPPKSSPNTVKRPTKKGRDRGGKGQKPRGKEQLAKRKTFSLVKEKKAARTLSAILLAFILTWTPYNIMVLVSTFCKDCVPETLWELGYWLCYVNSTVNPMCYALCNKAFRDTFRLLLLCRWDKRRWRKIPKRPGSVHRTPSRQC
D1 mod: allosterically modulates the human D1 dopamine receptor. P21728. HEK293 D1, CRE-luciferase, dopamine EC30 potentiation; actives deviate in either direction. B-score at 10 µM. 58,000 compounds, 5.9% hits. AID 641;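 active = luminescence count or its row- and column-corrected plate score outside the 99.7% band of the plate's sample wells, on either side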
M1 antag conf: M1 muscarinic receptor (rat) antagonism, confirmed; shares compounds with M1 antag; CHO-M1 cells, Fluo-4 calcium, ACh EC80 antagonism; hits give low values; calcium response (max-min fluorescence) at 10 µM; 1,700 compounds, 43% hits;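 active = calcium response below the same-plate mean of wells given acetylcholine alone at its 80%-effect dose, minus 3 SD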;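 note: raw fluorescence intensity difference in arbitrary instrument units and not normalized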
mGluR4 antag: mGluR4 (human) activity, M1 antagonist secondary assay; shares compounds with M1 antag; CHO-mGluR4 calcium flux, Fluo-4 fluorescence, glutamate EC80; hits give low values; fluorescence response (max-min) at 10 µM; 1,700 compounds, 0.9% hits; AID 678;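 active = fluorescence response below the plate's average for near-maximal glutamate wells, less 3 SD of those wells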;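 note: raw unnormalized fluorescence span taken in the window right after glutamate addition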
* = called active by the depositor; . = not tested or not shown. Shown are actives, neighbours in structure and some others; about 8.2% of the full set was active somewhere.

SMILES	M1 ag	HePTP inh	RORa activator	SF1 activator	M1 antag	D1 mod	M1 antag conf	mGluR4 antag
COc1cc2c(C(=O)NCCCN3CC(C)CC(C)C3)cn(CC(C)C)c(=O)c2cc1OC (stereo not drawn)	-0.13	-6	5	27	-2.5*	.	499*	238
O=C(c1ccc2c(c1)OCO2)N1CCN(c2ccccc2)CC1	-0.15	6	-22	-22	0.024	0.16	.	.
CN(C)c1nc2c(c(=O)[nH]c(=O)n2C)n1Cc1ccccc1Br	0.18	1	8	-1	-2.9*	-0.61	678	242
Cc1c(C(=O)N(C)Cc2ccccc2)oc2ccc(S(=O)(=O)N3CCCC3)cc12	2.5	-10	3	7	-2.3*	.	590	249
O=C(CN(CCc1ccccc1)C(=O)CNS(=O)(=O)c1ccc(F)cc1)NCC1CCCO1 (stereo not drawn)	0.074	6	15	-10	-2.3*	-0.34	642	238
Cc1ccc(C(=O)Nc2ccccc2N2CCN(C(=O)C(C)C)CC2)cc1	0.31	3	19	-6	-0.69	0.19	.	.
Cn1c(=O)c2c(nc(Br)n2Cc2c(F)cccc2Cl)n(C)c1=O	0.13	16	-20	-2	1.2	-0.87	.	.
COc1ccc(C2C(=O)c3ccccc3C2=Nc2ccc(Br)cc2)cc1 (stereo not drawn)	.	-6	.	.	.	.	.	.
CCCCn1c(CN2CCN(C)CC2)nc2ccccc21	0.5	2	4	-13	-4*	-0.76	324*	235
COc1ccc(N2CCN(C(=O)CSc3ccccc3N)CC2)cc1	0.46	2	4	-6	-0.01	0.34	.	.
NC(=O)SCC(=O)Nc1cccc(O)c1	.	11	.	.	.	.	.	.
COc1ccc(NS(=O)(=O)c2cccc(-c3nnc4n3CCCCC4)c2)cc1	2.2	-4	-12	14	0.83	.	.	.
O=C(NC1CCN(Cc2ccccc2)CC1)C1CCN(c2nnc(-n3cccc3)s2)CC1	-0.65	3	3	-3	-1.3*	-0.94	278*	241
CCOC(=O)N1CCC(NC(=O)c2cc3c(-c4ccc(OC)c(OC)c4)nn(C)c3s2)CC1	3.2	7	-2	11	-0.68	-2.4	.	.
Cc1ccc(NC(=O)c2c(-c3c(F)cccc3Cl)noc2C)cc1	.	6	.	.	.	.	.	.
N#CC1=C(N)N2C(=C(C#N)C13CCN(Cc1ccccc1)CC3)Nc1ccccc12	-0.43	0	19	2	-3.4*	-0.18	405*	187
Cc1nn(C)c(C)c1NC(=O)c1ccc(-c2ccccc2)cc1	.	-7	.	.	.	.	.	.
O=C1C(=Cc2ccc(-c3ccc(Cl)c([N+](=O)[O-])c3)o2)C(=O)c2ccccc21	.	5	.	.	.	.	.	.
CC(=O)Nc1cc(C(=O)O)ccc1S(=O)(=O)c1ccc(C)cc1	0.11	2	-15	3	0.31	-1.1	.	.
Clc1ccc2c(N3CCCC3)ccnc2c1	-0.12	8	-14	16	-3*	-1.8	555	253
COc1ccc(CNC(=O)C(=O)NCc2ccc(Cl)cc2)cc1	.	7	.	.	.	.	.	.
O=C(O)CCC(=O)Nc1nc(-c2ccccc2)cs1	0.26	-2	1	-6	-0.55	0.38	.	.
COc1ccc2oc(=O)c(C(=O)N3CCN(C45CC6CC(CC(C6)C4)C5)CC3)cc2c1	-0.01	-4	34	-4	-3*	-0.22	390	209
COc1ccc(-c2cc(C(=O)NC3CCCC3)no2)cc1OC	-0.0068	-6	22	33	-0.82	-0.76	.	.
CCC(C)N(CCNC(=O)CC1Oc2ccc(C)cc2NC1=O)C1CCCCC1 (stereo not drawn)	-1.3	4	-7	-4	-8.8*	-0.14	21*	208
SMILES	M1 ag	HePTP inh	RORa activator	SF1 activator	M1 antag	D1 mod	M1 antag conf	mGluR4 antag
CCCCNC(=O)c1ccccc1C(=O)NCCCC	-0.17	7	-1	4	-3.9*	-0.61	660	227
CC(=O)Nc1ccc(N2CCN(Cc3ccccc3F)CC2)cc1	-0.0094	6	-3	-9	-0.15	-0.72	.	.
CCCn1c(N2CCN(CC(=O)c3c[nH]c4ccccc34)CC2)nc2c1c(=O)[nH]c(=O)n2C	0.38	9	-18	2	-1.2	-0.66	.	.
Cc1cc(C(=O)CSc2nnc(NCc3ccccc3)s2)c(C)n1C	-0.38	4	6	23	-3.5*	0.13	488	249
O=S(=O)(Nc1nc2ccccc2[nH]1)c1ccccc1	0.01	4	-38	-10	-5.1*	0.061	394*	246
COC(=O)c1[nH]c2ccccc2c1NC(=O)CN1CCC(C(N)=O)(N2CCCCC2)CC1	1.3	8	17	29	-2.6*	1.9	550	191
Oc1c(CN2CCCCC2)cc(COCc2ccccc2)c2cccnc12	-0.46	5	-53	-89	-5.4*	-0.18	410*	272
CCc1ccc(CNc2ccc3c(c2)ncn3C)cc1	-0.29	11	61*	70*	-2.7*	-1.1	627	248
CCOc1cccc(NC(=O)C2CC(=O)N(C)C(=Nc3ccccc3)S2)c1 (stereo not drawn)	1.4	8	27	-17	-0.99	0.05	.	.
O=C(Oc1ccc(-c2nnco2)cc1)N(c1ccccc1)c1ccccc1	0.049	8	2	0	-1.6*	1.3	502*	269
c1ccc(-c2nc(-c3cccnc3)no2)cc1	.	-17	.	.	.	.	.	.
O=C(Nc1nnc(C2CCCCC2)s1)c1ccc(Br)s1	-0.53	2	27	6	1	-1.1	.	.
Cc1ccc(NC(=O)N2CCCN(Cc3ccc(F)cc3)C2)cc1C	-0.32	-12	19	-15	-5.1*	-0.64	592	283
CCOC(=O)N1CCN(C(=O)c2ccc3c(c2)sc2nc(-c4ccccc4)cn23)CC1	3.1	8	62*	110*	-2.9*	.	397*	292
N/C(=N\N=C/c1ccc(Br)cc1)N/N=C\c1ccc(Br)cc1	.	4	.	.	.	.	.	.
O=S(=O)(c1ccc(F)cc1)N1CN(Cc2ccco2)c2nc3ccccc3nc21	0.031	4	-8	-3	0.023	.	.	.
Cc1cc(/C=C(/C#N)c2cccc(F)c2)c(C)n1-c1cccnc1	-0.3	14	14	9	-5*	0.53	555	186
CCN(C1CCCCC1)S(=O)(=O)c1ccc(S(=O)(=O)N2CCN(CCC#N)CC2)cc1	0.046	2	24	-1	-1.5*	-0.4	327*	206
Nn1c(-c2cccs2)nc2sc3c(c2c1=O)CCCC3	-0.66	-7	45	42	-4.4*	-0.78	672	202
